Experimental data from different studies.
Each line is one published result; the experiments were not run side by side.
Target: Serine/threonine-protein kinase PRP4 homolog (PRPF4B, Homo sapiens, UniProt Q13523)

SMILES	observed	method	concentration	remaining binding [%]
CN(C)c1nccc(-c2cnn3ncccc23)n1	binding	–	1 µM	86
C=CC(=O)N1CCC(C(=O)NCC(=O)N2CCN(c3nc(-c4cnc(N)nc4C(F)F)nc(N4CCOCC4)n3)CC2)CC1	binding	competition with immobilised ligand	1 µM	100
COc1cnc(Nc2cccc(S(N)(=O)=O)c2)nc1N1CCN(c2ccccc2)C(=O)C1	binding	competition with immobilised ligand	1 µM	100
O=C(NCCCC1CCCCC1)c1ccc(CNC(=O)c2cnn(-c3ccccc3)c2C(F)(F)F)cc1	cell-free assay	competition with immobilised ligand	0.1 µM	100
Nc1ncc2c(n1)-c1c([nH]c3ccc(C#CC4CC4)cc13)CCCC2	binding	competition with immobilised ligand	1 µM	80
O=C(c1ccc(Nc2nccc(-c3cc4ccccc4s3)n2)cc1)N1CCC(N2CCCC2)CC1	binding	competition with immobilised ligand	1 µM	6.3
CS(=O)(=O)N1CCCC(NC(=O)[C@H](CCC2CCCCC2)NC(=O)c2ccc(CNc3ncnc4c3nnn4-c3ccccc3)cc2)C1 (stereo partly shown)	cell-free assay	competition with immobilised ligand	0.1 µM	60
O=C(c1ccc(Nc2ncc(Cl)c(-c3ccc(Cl)s3)n2)cc1)N1CCC(N2CCCC2)CC1	binding	competition with immobilised ligand	1 µM	19
Cc1nn(C)cc1-c1nc2c(N3CCN(Cc4ccc(Cl)cc4)CC3)c(Cl)cnc2[nH]1	binding	competition with immobilised ligand	1 µM	100
FC(F)(F)c1ccc2c(c1)nc(-c1cccnc1)n2C1CC1	cell-free assay	competition with immobilised ligand	1 µM	98
C[C@@H](c1ccc(-n2cnc3c(N)ncnc32)cc1)N1CCc2nn(C)c(Cc3ccccc3)c2C1=O	binding	competition with immobilised ligand	0.1 µM	100
O=C(NCCCN1CCOCC1)c1ccc(Nc2nccc(-c3cc4ccccc4s3)n2)cc1	binding	competition with immobilised ligand	1 µM	6.8
C[C@H]1CCN(c2nccc(-c3cnn4ncccc34)n2)C1	binding	–	1 µM	53
O=C(NCC1CCOCC1)c1n[nH]cc1NC(=O)c1c(F)cccc1F	binding	competition with immobilised ligand	1 µM	100
F[C@@H]1CCN(c2nccc(-c3cnn4ncccc34)n2)C1	binding	–	1 µM	100
CC(=O)N1CCC(c2ccc(C(=O)NC(=N)N)cc2C(F)(F)F)CC1	cell-free assay	competition with immobilised ligand	1 µM	78
N[C@H]1CCN(c2nccc(-c3cnn4ncccc34)n2)C1	binding	–	1 µM	82
C[C@@H]1CN(c2cc(-c3nn(C)c4ccc(OC5(C)CC5)cc34)ncn2)C[C@H](C)O1	cell-free assay	competition with immobilised ligand	1 µM	100
CN(c1nccc(-c2cnn3ncccc23)n1)C1CC1	binding	–	1 µM	100
COc1ncc2cc3ccccc3nc2c1C#N	cell-free assay	competition with immobilised ligand	5 µM	100
c1cnn2ncc(-c3ccnc(N4CCC45COC5)n3)c2c1	binding	–	1 µM	84
O=C(NCc1ncc(C(F)(F)F)cc1Cl)c1ccc2c(c1)C1(CCS(=O)(=O)CC1)[C@@H](C1CC1)N2S(=O)(=O)c1ccc(F)cc1	cell-free assay	competition with immobilised ligand	1 µM	84
